Measurements reported in ChEMBL document CHEMBL1142536, “Synthesis of triazole-linked beta-C-glycosyl dimers as inhibitors of PTP1B” (Bioorg Med Chem, 2008).

Experiments:
[1] = molecular target: T1, Tyrosine-protein phosphatase non-receptor type 1 (Homo sapiens) (UniProt P18031); test: Inhibition of human recombinant PTP1B catalytic domain at 20 ug/mL
T1 sequence (whole entry): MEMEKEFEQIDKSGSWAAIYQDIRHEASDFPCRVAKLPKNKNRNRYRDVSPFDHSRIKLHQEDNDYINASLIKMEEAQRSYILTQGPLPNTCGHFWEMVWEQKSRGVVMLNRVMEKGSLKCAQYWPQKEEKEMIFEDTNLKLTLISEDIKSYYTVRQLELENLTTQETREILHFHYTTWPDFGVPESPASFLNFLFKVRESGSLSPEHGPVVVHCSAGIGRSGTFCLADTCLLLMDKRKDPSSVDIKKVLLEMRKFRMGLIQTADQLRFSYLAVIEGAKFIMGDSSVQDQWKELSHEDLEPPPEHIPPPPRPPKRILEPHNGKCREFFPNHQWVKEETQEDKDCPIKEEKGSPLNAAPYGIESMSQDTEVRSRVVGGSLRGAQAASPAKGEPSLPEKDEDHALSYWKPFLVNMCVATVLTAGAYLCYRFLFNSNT
Procedure, shortened: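 Human PTP1B catalytic domain (recombinant) hydrolysing 2 mM pNPP in 50 mM MOPS pH 6.5 at 30 °C. pNP formation followed at 405 nm for 2 min. Initial rate taken from the early linear region. Compounds tested at 20 µg/mL. Result given as percent inhibition.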

[2] = molecular target: T2, Tyrosine-protein phosphatase non-receptor type 1 (Homo sapiens, UniProt P18031); test: Inhibition of human recombinant PTP1B catalytic domain
T2 sequence (P18031 whole entry): T1 sequence (whole entry)
Procedure, shortened: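 Recombinant human PTP1B catalytic domain, 30 nM, with 2 mM pNPP substrate in 50 mM MOPS pH 6.5 at 30 °C. pNP release read continuously at 405 nm for 2 min. Initial rate comes from the early linear part of the curve. Inhibitors diluted around the estimated IC50. IC50 from nonlinear fit of % inhibition vs [I] with a Hill coefficient term.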

Structure (SMILES)	inhibition [1]	IC50 [2]
CC(=O)O[C@@H]1[C@@H](OC(C)=O)[C@H](C2=CC(=O)c3ccccc3C2=O)O[C@H](Cn2cc(COC(=O)c3cccc(C(=O)OCc4cn(C[C@H]5O[C@@H](C6=CC(=O)c7ccccc7C6=O)[C@H](OC(C)=O)[C@@H](OC(C)=O)[C@@H]5OC(C)=O)nn4)c3)nn2)[C@H]1OC(C)=O	8.5%	
O=C1C=CC(=O)C([C@@H]2O[C@H](Cn3cc(COC(=O)c4cccc(C(=O)OCc5cn(C[C@H]6O[C@@H](C7=CC(=O)C=CC7=O)[C@H](OC(=O)c7ccccc7)[C@@H](OC(=O)c7ccccc7)[C@@H]6OC(=O)c6ccccc6)nn5)c4)nn3)[C@@H](OC(=O)c3ccccc3)[C@H](OC(=O)c3ccccc3)[C@H]2OC(=O)c2ccccc2)=C1	95.8%	620 nM
COc1ccc(OC)c([C@@H]2O[C@H](Cn3cc(COC(=O)c4cccc(C(=O)OCc5cn(C[C@H]6O[C@@H](c7cc(OC)ccc7OC)[C@H](OC(=O)c7ccccc7)[C@@H](OC(=O)c7ccccc7)[C@H]6OC(=O)c6ccccc6)nn5)c4)nn3)[C@H](OC(=O)c3ccccc3)[C@H](OC(=O)c3ccccc3)[C@H]2OC(=O)c2ccccc2)c1	98.5%	880 nM
O=C1C=CC(=O)C([C@@H]2O[C@H](Cn3cc(COC(=O)c4cccc(C(=O)OCc5cn(C[C@H]6O[C@@H](C7=CC(=O)C=CC7=O)[C@H](OC(=O)c7ccccc7)[C@@H](OC(=O)c7ccccc7)[C@H]6OC(=O)c6ccccc6)nn5)c4)nn3)[C@H](OC(=O)c3ccccc3)[C@H](OC(=O)c3ccccc3)[C@H]2OC(=O)c2ccccc2)=C1	95.5%	720 nM
CC(=O)OC[C@H]1O[C@@H](C2=CC(=O)C=CC2=O)[C@H](OC(C)=O)[C@@H](OC(C)=O)[C@@H]1OC(C)=O		4850 nM
COc1ccc(OC)c([C@@H]2O[C@H](Cn3cc(COC(=O)c4cccc(C(=O)OCc5cn(C[C@H]6O[C@@H](c7cc(OC)ccc7OC)[C@H](OC(=O)c7ccccc7)[C@@H](OC(=O)c7ccccc7)[C@@H]6OC(=O)c6ccccc6)nn5)c4)nn3)[C@@H](OC(=O)c3ccccc3)[C@H](OC(=O)c3ccccc3)[C@H]2OC(=O)c2ccccc2)c1	97.8%	870 nM

Next, values leading:

inhibition [1]	IC50 [2]	Structure (SMILES)
7.5%		COc1cc([C@@H]2O[C@H](CN3C=C(COC(=O)c4cccc(C(=O)OCC5=CN(C[C@H]6O[C@@H](c7cc(OC)c8ccccc8c7OC)[C@H](OC(C)=O)[C@@H](OC(C)=O)[C@H]6OC(C)=O)NN5)c4)NN3)[C@H](OC(C)=O)[C@H](OC(C)=O)[C@H]2OC(C)=O)c(OC)c2ccccc12
12.5%		COc1cc([C@@H]2O[C@H](CN3C=C(COC(=O)c4cccc(C(=O)OCC5=CN(C[C@H]6O[C@@H](c7cc(OC)c8ccccc8c7OC)[C@H](OC(C)=O)[C@@H](OC(C)=O)[C@@H]6OC(C)=O)NN5)c4)NN3)[C@@H](OC(C)=O)[C@H](OC(C)=O)[C@H]2OC(C)=O)c(OC)c2ccccc12
0.8%		CC(=O)O[C@H]1[C@@H](OC(C)=O)[C@@H](Cn2cc(COC(=O)c3cccc(C(=O)OCc4cn(C[C@H]5O[C@@H](C6=CC(=O)c7ccccc7C6=O)[C@H](OC(C)=O)[C@@H](OC(C)=O)[C@H]5OC(C)=O)nn4)c3)nn2)O[C@@H](C2=CC(=O)c3ccccc3C2=O)[C@@H]1OC(C)=O
